Results as given in ChEMBL document CHEMBL1250467, “Design, synthesis, and anticonvulsant activity of new N-Mannich bases derived from spirosuccinimides and spirohydantoins” (Bioorg Med Chem, 2010).
The source made the active and inactive calls. No cut-off for these calls is given here.

Columns and labels:
Mus musculus [1] = assay: Neurotoxicity in CF1 albino mouse assessed as tremors at 300 mg/kg, ip after 4 hrs by rotarod test; assay type: toxicity, organism-based; design: dose 300 mg/kg, route intraperitoneal; settings: in vivo
How it was run: (§1)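 Male CF-1 mice; compounds suspended in 0.5% methylcellulose/water and injected ip at 30, 100 and 300 mg/kg. MES, scPTZ (pentylenetetrazole 85 mg/kg sc at the test time) and rotarod neurotoxicity were scored at 0.5 and 4 h. Value is the lowest dose active or toxic in half or more of the animals; signs such as ataxia or tremor were recorded.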

Mus musculus [2] = assay: Anticonvulsant activity in CF1 albino mouse assessed as protection against maximal electroshock-induced seizures at 300 mg/kg, ip after 0.5 hrs; assay type: functional, organism-based; design: dose 300 mg/kg; how it was run: as §1
Mus musculus [3] = assay: Anticonvulsant activity in CF1 albino mouse assessed as protection against subcutaneous pentylenetetrazole-induced seizures at 300 mg/kg, ip after 0.5 hrs; assay type: functional, organism-based; design: dose 300 mg/kg; how it was run: as §1
Mus musculus [4] = assay: Anticonvulsant activity in CF1 albino mouse assessed as protection against subcutaneous pentylenetetrazole-induced seizures at 300 mg/kg, ip after 4 hrs; assay type: functional, organism-based; design: dose 300 mg/kg; how it was run: as §1
Mus musculus [5] = assay: Anticonvulsant activity in ip dosed CF1 albino mouse assessed as dose required to protect against maximal electroshock-induced seizures after 4 hrs; assay type: functional; how it was run: as §1
Mus musculus [6] = assay: Neurotoxicity in CF1 albino mouse assessed as ataxia at 300 mg/kg, ip after 4 hrs by rotarod test; assay type: toxicity, organism-based; design: dose 300 mg/kg, route intraperitoneal; settings: in vivo; how it was run: as §1
Mus musculus [7] = assay: Neurotoxicity in CF1 albino mouse assessed as muscle spasms at 300 mg/kg, ip after 4 hrs by rotarod test; assay type: toxicity, organism-based, Muscle tissue; design: dose 300 mg/kg, route intraperitoneal; settings: in vivo; how it was run: as §1
Rattus norvegicus [8] = assay: Anticonvulsant activity in Sprague-Dawley rat assessed as protection against maximal electroshock-induced seizures at 30 mg/kg po after 0.5 hrs; assay type: functional
How it was run: (§2)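 Male Sprague–Dawley rats, four per group, given 30 mg/kg orally as a 0.5% methylcellulose/water suspension. MES protection scored at 0.25, 0.5, 1, 2 and 4 h after dosing, motor impairment checked in parallel; data are the number of the four rats protected.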

Rattus norvegicus [9] = assay: Anticonvulsant activity in po dosed Sprague-Dawley rat assessed as protection against maximal electroshock-induced seizures; assay type: functional
How it was run: (§3)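 Male Sprague–Dawley rats dosed orally (0.5% methylcellulose/water suspension), groups of eight, tested at the previously estimated time of peak effect. Doses varied until at least three points lay in the 10–90% range of protection (MES, scPTZ) or minimal rotarod neurotoxicity. ED50/TD50 with 95% confidence intervals came from regression; PI = TD50/ED50.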

Mus musculus [10] = assay: Neurotoxicity in CF1 albino mouse assessed as unable to grasp rotarod at 100 mg/kg, ip after 4 hrs by rotarod test; assay type: toxicity, organism-based; design: dose 100 mg/kg, route intraperitoneal; settings: in vivo; how it was run: as §1
Rattus norvegicus [11] = assay: Anticonvulsant activity in Sprague-Dawley rat assessed as protection against maximal electroshock-induced seizures at 30 mg/kg po after 1 hr; assay type: functional; how it was run: as §2
Mus musculus [12] = assay: Anticonvulsant activity in ip dosed CF1 albino mouse assessed as dose required to protect against subcutaneous pentylenetetrazole-induced seizures after 4 hrs; assay type: functional; how it was run: as §1
Rattus norvegicus [13] = assay: Anticonvulsant activity in Sprague-Dawley rat assessed as protection against maximal electroshock-induced seizures at 30 mg/kg po after 4 hrs; assay type: functional; how it was run: as §2
Mus musculus [14] = assay: Anticonvulsant activity in ip dosed CF1 albino mouse assessed as dose required to protect against subcutaneous pentylenetetrazole-induced seizures after 0.5 hrs; assay type: functional; how it was run: as §1
Mus musculus [15] = assay: Anticonvulsant activity in ip dosed CF1 albino mouse assessed as dose required to protect against maximal electroshock-induced seizures after 0.5 hrs; assay type: functional; how it was run: as §1
Rattus norvegicus [16] = assay: Anticonvulsant activity in po dosed Sprague-Dawley rat assessed as time required to peak protection against seizures; assay type: functional
[17] = Neurotoxicity in po dosed Sprague-Dawley rat by rotarod test; assay type: toxicity, organism-based; settings: in vivo; how it was run: as §3
Rattus norvegicus [18] = assay: Anticonvulsant activity in po dosed Sprague-Dawley rat assessed as protection against subcutaneous pentylenetetrazole-induced seizures; assay type: functional; how it was run: as §3
Rattus norvegicus [19] = assay: Anticonvulsant activity in Sprague-Dawley rat assessed as protection against maximal electroshock-induced seizures at 30 mg/kg po after 2 hrs; assay type: functional; how it was run: as §2
Mus musculus [20] = assay: Neurotoxicity in CF1 albino mouse at 300 mg/kg, ip after 4 hrs by rotarod test; assay type: toxicity, organism-based; design: dose 300 mg/kg, route intraperitoneal; settings: in vivo; how it was run: as §1
Rattus norvegicus [21] = assay: Anticonvulsant activity in Sprague-Dawley rat assessed as protection against maximal electroshock-induced seizures at 30 mg/kg po after 0.25 hrs; assay type: functional; how it was run: as §2
Rattus norvegicus [22] = species on record: Rattus norvegicus; assay: Protection index, ratio of TD50 for Sprague-Dawley rat by rotarod test to ED50 for Sprague-Dawley rat by maximal electroshock test; assay type: functional; how it was run: as §3
Mus musculus [23] = assay: Neurotoxicity in CF1 albino mouse assessed as mortality at 300 mg/kg, ip after 4 hrs by rotarod test; assay type: toxicity, organism-based; design: dose 300 mg/kg, route intraperitoneal; settings: in vivo
How it was run: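 Male CF-1 albino mice, groups of eight, were given the compound ip as a suspension in 0.5% methylcellulose/water at 30, 100 and 300 mg/kg. Rotarod testing at 0.5 and 4 h scored inability to keep balance on the rod. The value is the lowest dose causing toxicity in half or more animals, with response comments such as death.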

| Compound | Activity (Mus musculus [3]) | Activity (Mus musculus [4]) | Activity (Mus musculus [5]) [mg/kg] | Activity (Rattus norvegicus [8]) [%] | Activity (Rattus norvegicus [11]) [%] | Activity (Rattus norvegicus [13]) [%] | Activity (Mus musculus [15]) [mg/kg] | Activity (Rattus norvegicus [19]) [%] | Activity (Mus musculus [20]) | Activity (Rattus norvegicus [21]) | also measured |
| --- | --- | --- | --- | --- | --- | --- | --- | --- | --- | --- | --- |
| O=C1NC2(CCc3ccccc3C2)C(=O)N1CN1CCN(c2ccccc2F)CC1 (centres undefined) | inactive | inactive | 100 | – | – | – | – | – | – | – | Activity (Mus musculus [1]): Non-toxic; Activity (Mus musculus [2]): inactive; Activity (Mus musculus [6]): Non-toxic; Activity (Mus musculus [7]): Non-toxic |
| O=C1NC2(CCc3ccccc3C2)C(=O)N1CN1CCN(CCO)CC1 (centres undefined) | – | – | 300 | 25 | 50 | 100 | 100 | 100 | Non-toxic | inactive | ED50 (Rattus norvegicus [9]): 14.9 mg/kg; Activity (Mus musculus [10]): Non-toxic; Activity (Mus musculus [12]): 300 mg/kg; Activity (Mus musculus [14]): 100 mg/kg; Time (Rattus norvegicus [16]): 4 h; TD50 [17]: > 300 mg/kg; ED50 (Rattus norvegicus [18]): > 250 mg/kg; PI (Rattus norvegicus [22]): >20.09 |
| O=C1NC2(CCc3ccccc3C2)C(=O)N1CN1CCN(Cc2ccccc2)CC1 (centres undefined) | inactive | inactive | 100 | 50 | 75 | 50 | 100 | 50 | Non-toxic | 25% | Activity (Mus musculus [23]): Non-toxic |
